Laboratory results as given in paper PMC7647946 (Drug delivery and translational research, 2021).

Columns and labels:
[1] = Pharmacokinetics of PD98059 following IV injection; type: in vivo, rat
How it was run: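 Male Sprague-Dawley rats, urethane-anaesthetised, received slow femoral-vein infusion of test compound (0.5 mg/ml, 2 ml, 10% Tween 80/DPBS). Blood drawn at 5, 15, 30, 60, 180 and 360 min into K2-EDTA, plasma stored at −80° C. 100 μl plasma spiked with 7-hydroxyflavone, acetonitrile-precipitated, dried and reconstituted. HPLC against naïve-plasma standards; n=3 (n=1 at 6 h). PK Solver 1-/2-compartment fits; non-compartmental AUC0-t.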

Organ = type: in vivo, rat; settings: healthy rats
How it was run: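 Male Sprague-Dawley rats (6–8 weeks, 275–300 g), urethane-anaesthetised, with a femoral-vein cannula. Test compound at 0.5 mg/ml in 10% Tween 80/sterile 1X DPBS, 2 ml infused slowly. Brain taken at 1 and 3 h (n=3 per time), rinsed, held at −80° C. 200–400 mg homogenised in DPBS with 7-hydroxyflavone internal standard. Cold-acetonitrile precipitation, N2 drying, mobile-phase reconstitution. HPLC-diode array against naïve-tissue standards; mean ± SD.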

[2] = Solubility of PD98059 in the release medium; type: physicochemical; settings: 0.4% v/v Tween 80 in 1X DPBS, 37° C
[3] = tested on: pERK1/2 expression in PVN; settings: 1-hour ICV infusion, rats with heart failure; ref [23]; cited from earlier work
rats with heart failure = settings: cited from earlier work
[4] = 1-compartment model, IV 1 mg, healthy rats
[5] = 2-compartment model, IV 1 mg, healthy rats
[6] = non-compartmental analysis, IV 1 mg, healthy rats
[7] = 1-hour ICV infusion, rats with heart failure, ref [23]

With `COc1cccc(-c2cc(=O)c3ccccc3o2)c1N` [PD98059] as the molecule, how does the AUC0-inf [1, 4] read?
Its AUC0-inf is 76774.83 ng·min/mL.

What about the AUC0-t [1, 4] of the same molecule?
The AUC0-t was 76774.82 ng·min/mL.

What about the AUMC [1, 4] of the same molecule?
The AUMC was 1716754 ng.min^2/ml.

What about the C0 [1, 4] of the same molecule?
The C0 was 3433.44 ng/mL.

And the CI [1, 4]?
Its CI is 13.03 mL/min.

What about the K [1, 4] of the same molecule?
The K was 0.045 min⁻¹.

And the MRT [1, 4]?
The MRT was 0.3727 h.

What about the T1/2 [1, 4] of the same molecule?
The T1/2 was 0.258 h.

What about the V [1, 4] of the same molecule?
The V was 291.25 mL.

What about the Vss [1, 4] of the same molecule?
The Vss was 291.25 mL.

What about the A [1, 5] of the same molecule?
The A was 3236.5 ng/mL.

What about the AUC0-inf [1, 5] of the same molecule?
The AUC0-inf was 135064 ng·min/mL.

What about the AUC0-t [1, 5] of the same molecule?
The AUC0-t was 131605.22 ng·min/mL.

What about the AUMC [1, 5] of the same molecule?
The AUMC was 11287504.55 ng.min^2/ml.

And the B [1, 5]?
Its B is 980.76 ng/mL.

What about the C0 [1, 5] of the same molecule?
The C0 was 4217.23 ng/mL.

And the CI [1, 5]?
Its CI is 7.4 mL/min.

What about the K10 [1, 5] of the same molecule?
Its K10 is 0.031 min⁻¹.

And the K12 [1, 5]?
The K12 was 0.05 min⁻¹.

What about the K21 [1, 5] of the same molecule?
The K21 was 0.031 min⁻¹.

What about the MRT [1, 5] of the same molecule?
The MRT was 1.393 h.

And the V [1, 5]?
The V was 237.12 mL.

What about the Vss [1, 5] of the same molecule?
Its Vss is 618.76 mL.

And the α [1, 5]?
Its α is 0.104 min.

What about the β [1, 5] of the same molecule?
The β was 0.0094 min.

And the AUC0-t ([1]; IV 1 mg PD98059 in solution, NCA)?
The AUC0-t was 142720 ng·min/mL.

And the “K (elimination rate constant)” value ([1]; non-compartmental analysis, IV 1 mg PD98059 in 10% Tween 80, healthy rats, plasma)?
Its value is 0.0074 min⁻¹.

What about the AUC0-inf [1, 6] of the same molecule?
The AUC0-inf was 152980.9 ng·min/mL.

And the AUC0-t [1, 6]?
The AUC0-t was 142723.37 ng·min/mL.

What about the AUMC0-inf [1, 6] of the same molecule?
The AUMC0-inf was 14922241.77 ng.min^2/ml.

And the “C0 (plasma concentration at 0 time)” value [1, 6]?
Its value is 3863.5 ng/mL.

And the “CI (clearance)” value [1, 6]?
The value was 6.54 mL/min.

And the MRT0-inf [1, 6]?
The MRT0-inf was 1.626 h.

And the “V (volume of distribution)” value [1, 6]?
Its value is 885.82 mL.

What about the “Vss (steady state volume of distribution)” value [1, 6] of the same molecule?
The value was 637.62 mL.

And the “T1/2 (plasma half-life)” value ([1]; non-compartmental analysis, IV 1 mg, healthy rats, plasma)?
The value was 1.566 h.

And the “brain PD98059 level” value (Organ; 1 hour after IV 1 mg)?
Its value is “approximately 410 ng/g”.

What about the “brain PD98059 level” value (Organ; 3 hours after IV 1 mg) of the same molecule?
The value was ~76 ng/g.

And the “solubility in release medium” value [2]?
The value was “approximately 113 μg/ml”.

What about the “pERK1/2 expression in PVN” value [3] of the same molecule?
The value was “decreased”.

And the “neuronal excitation in PVN” value (rats with heart failure; [7])?
The value was “decreased”.

And the “renal sympathetic nerve activity” value (rats with heart failure; [7])?
Its value is “decreased”.

And the “plasma norepinephrine (index of overall sympathetic nerve activity)” value (rats with heart failure; chronic (4 week) ICV infusions, heart failure rats, ref [19])?
Its value is “reduced”.
